Assay results taken from ChEMBL document CHEMBL5705900, “PF-06463922 is a potent and selective next-generation ROS1/ALK inhibitor capable of blocking crizotinib-resistant ROS1 mutations” (Proc Natl Acad Sci U S A, 2015).

Tested on: Proto-oncogene tyrosine-protein kinase ROS (Homo sapiens), P08922 [L2026M]
Assay: Inhibition of recombinant human ROS1 L2026M mutant in presence of ATP by microfluidic mobility shift assay
Conditions: dose 0.001-1000 nM

Proto-oncogene tyrosine-protein kinase ROS (Homo sapiens), P08922 [L2026M], sequence (P08922 whole entry L2026M): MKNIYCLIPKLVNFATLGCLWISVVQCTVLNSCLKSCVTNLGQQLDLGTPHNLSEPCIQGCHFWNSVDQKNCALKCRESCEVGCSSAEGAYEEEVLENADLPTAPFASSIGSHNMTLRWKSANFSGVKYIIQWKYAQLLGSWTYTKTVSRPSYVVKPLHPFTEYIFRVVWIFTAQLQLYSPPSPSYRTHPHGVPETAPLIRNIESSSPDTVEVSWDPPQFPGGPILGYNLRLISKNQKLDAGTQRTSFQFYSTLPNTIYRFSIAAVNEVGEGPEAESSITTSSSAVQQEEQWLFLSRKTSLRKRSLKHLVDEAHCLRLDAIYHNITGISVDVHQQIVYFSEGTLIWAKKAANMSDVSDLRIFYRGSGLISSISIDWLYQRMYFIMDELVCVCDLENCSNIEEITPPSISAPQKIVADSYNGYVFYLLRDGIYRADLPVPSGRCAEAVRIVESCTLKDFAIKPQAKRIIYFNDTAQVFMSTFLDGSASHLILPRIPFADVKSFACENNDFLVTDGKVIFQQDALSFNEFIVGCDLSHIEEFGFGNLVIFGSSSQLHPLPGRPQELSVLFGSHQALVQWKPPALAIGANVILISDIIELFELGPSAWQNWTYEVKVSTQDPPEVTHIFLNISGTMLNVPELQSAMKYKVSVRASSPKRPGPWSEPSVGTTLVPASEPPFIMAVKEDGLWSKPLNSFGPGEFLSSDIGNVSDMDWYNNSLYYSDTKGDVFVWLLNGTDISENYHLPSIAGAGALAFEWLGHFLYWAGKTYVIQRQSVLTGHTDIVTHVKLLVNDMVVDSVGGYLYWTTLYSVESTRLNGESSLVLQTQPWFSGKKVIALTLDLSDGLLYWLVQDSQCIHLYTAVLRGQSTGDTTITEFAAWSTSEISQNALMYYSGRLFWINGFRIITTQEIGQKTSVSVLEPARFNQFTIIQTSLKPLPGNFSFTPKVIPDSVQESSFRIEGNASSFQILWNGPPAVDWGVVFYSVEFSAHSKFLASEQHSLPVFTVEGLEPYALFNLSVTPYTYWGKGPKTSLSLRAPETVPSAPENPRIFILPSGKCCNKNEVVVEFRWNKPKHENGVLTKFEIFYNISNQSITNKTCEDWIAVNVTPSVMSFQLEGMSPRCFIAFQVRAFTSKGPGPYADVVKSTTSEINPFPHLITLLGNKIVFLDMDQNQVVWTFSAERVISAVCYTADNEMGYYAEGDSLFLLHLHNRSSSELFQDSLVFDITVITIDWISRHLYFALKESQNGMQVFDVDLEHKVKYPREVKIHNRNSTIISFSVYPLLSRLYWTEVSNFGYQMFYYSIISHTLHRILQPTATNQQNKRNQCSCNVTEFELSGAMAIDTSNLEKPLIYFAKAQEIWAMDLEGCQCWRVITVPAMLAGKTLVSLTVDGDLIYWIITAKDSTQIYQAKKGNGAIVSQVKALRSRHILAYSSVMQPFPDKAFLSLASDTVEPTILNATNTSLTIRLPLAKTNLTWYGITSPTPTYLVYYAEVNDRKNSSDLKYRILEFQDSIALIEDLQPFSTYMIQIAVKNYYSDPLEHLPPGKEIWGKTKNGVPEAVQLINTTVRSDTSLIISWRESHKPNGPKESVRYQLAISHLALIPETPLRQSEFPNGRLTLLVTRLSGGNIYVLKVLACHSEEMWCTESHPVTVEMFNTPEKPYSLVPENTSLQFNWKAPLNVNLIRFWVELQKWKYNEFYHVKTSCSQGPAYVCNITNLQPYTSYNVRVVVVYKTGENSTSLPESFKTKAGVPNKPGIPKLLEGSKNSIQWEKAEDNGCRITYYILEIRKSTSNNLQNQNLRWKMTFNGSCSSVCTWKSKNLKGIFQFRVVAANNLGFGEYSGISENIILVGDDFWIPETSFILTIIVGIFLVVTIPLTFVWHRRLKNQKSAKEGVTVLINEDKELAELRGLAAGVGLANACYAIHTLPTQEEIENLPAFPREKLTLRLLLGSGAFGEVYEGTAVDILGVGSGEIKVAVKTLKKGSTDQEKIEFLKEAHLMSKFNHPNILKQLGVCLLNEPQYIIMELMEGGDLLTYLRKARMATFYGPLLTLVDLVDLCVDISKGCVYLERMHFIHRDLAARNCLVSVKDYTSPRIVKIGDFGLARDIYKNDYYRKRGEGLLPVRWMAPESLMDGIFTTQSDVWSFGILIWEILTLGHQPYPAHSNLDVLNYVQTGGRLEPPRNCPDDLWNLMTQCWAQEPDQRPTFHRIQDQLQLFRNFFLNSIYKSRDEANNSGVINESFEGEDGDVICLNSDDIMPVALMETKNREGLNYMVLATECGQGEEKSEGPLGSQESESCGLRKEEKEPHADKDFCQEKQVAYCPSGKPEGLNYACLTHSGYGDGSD

| inhibition | SMILES |
| --- | --- |
| Dose-Dependent Effect | Cc1cc(Nc2ncc(Cl)c(Nc3ccccc3S(=O)(=O)C(C)C)n2)c(OC(C)C)cc1C1CCNCC1 [CERITINIB] |
| Dose-Dependent Effect | C[C@@H](Oc1cc(-c2cnn(C3CCNCC3)c2)cnc1N)c1c(Cl)ccc(F)c1Cl [CRIZOTINIB] |

Biological target: Proto-oncogene tyrosine-protein kinase ROS (Homo sapiens, UniProt P08922)
Assay: Inhibition of recombinant human ROS1 in presence of ATP by microfluidic mobility shift assay
Conditions: dose 0.001-1000 nM

Proto-oncogene tyrosine-protein kinase ROS, sequence (P08922 whole entry): as the sequence (P08922 whole entry L2026M) above, with M2026L counted along it

| inhibition | SMILES |
| --- | --- |
| Dose-Dependent Effect | Cc1cc(Nc2ncc(Cl)c(Nc3ccccc3S(=O)(=O)C(C)C)n2)c(OC(C)C)cc1C1CCNCC1 [CERITINIB] |
| Dose-Dependent Effect | C[C@@H](Oc1cc(-c2cnn(C3CCNCC3)c2)cnc1N)c1c(Cl)ccc(F)c1Cl [CRIZOTINIB] |

Tested on: Proto-oncogene tyrosine-protein kinase ROS (Homo sapiens), P08922 [G2032R]
Assay: Inhibition of recombinant human ROS1 G2032R mutant in presence of ATP by microfluidic mobility shift assay
Conditions: dose 0.001-1000 nM

Proto-oncogene tyrosine-protein kinase ROS (Homo sapiens), P08922 [G2032R], sequence (P08922 whole entry G2032R): as the sequence (P08922 whole entry L2026M) above, with M2026L, G2032R counted along it

| inhibition | SMILES |
| --- | --- |
| Dose-Dependent Effect | Cc1cc(Nc2ncc(Cl)c(Nc3ccccc3S(=O)(=O)C(C)C)n2)c(OC(C)C)cc1C1CCNCC1 [CERITINIB] |
| Dose-Dependent Effect | C[C@@H](Oc1cc(-c2cnn(C3CCNCC3)c2)cnc1N)c1c(Cl)ccc(F)c1Cl [CRIZOTINIB] |

Biological target: T1, H-2 class II histocompatibility antigen gamma chain/Proto-oncogene tyrosine-protein kinase ROS (Mus musculus, UniProt Q78DX7)
Assay: Inhibition of CD74-ROS1 expressed in mouse BaF3 cells assessed as inhibition of phosphorylated ROS1 incubated for 1 hr by ELISA analysis
Format: cell-based
Conditions: not given
Summary of the method: (§1)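 Cells seeded in growth medium with 0.5% serum and incubated overnight; compounds diluted in serum-free medium, added for 1 h, then medium aspirated. Lysates assayed for phospho-ROS1 (Tyr2274) by sandwich ELISA. IC50 from four-parameter concentration-response curve fit. Engineered lines made by retroviral transduction (pMSCV) with puromycin or hygromycin selection for 5 d.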

T1 sequence (Q78DX7 whole entry): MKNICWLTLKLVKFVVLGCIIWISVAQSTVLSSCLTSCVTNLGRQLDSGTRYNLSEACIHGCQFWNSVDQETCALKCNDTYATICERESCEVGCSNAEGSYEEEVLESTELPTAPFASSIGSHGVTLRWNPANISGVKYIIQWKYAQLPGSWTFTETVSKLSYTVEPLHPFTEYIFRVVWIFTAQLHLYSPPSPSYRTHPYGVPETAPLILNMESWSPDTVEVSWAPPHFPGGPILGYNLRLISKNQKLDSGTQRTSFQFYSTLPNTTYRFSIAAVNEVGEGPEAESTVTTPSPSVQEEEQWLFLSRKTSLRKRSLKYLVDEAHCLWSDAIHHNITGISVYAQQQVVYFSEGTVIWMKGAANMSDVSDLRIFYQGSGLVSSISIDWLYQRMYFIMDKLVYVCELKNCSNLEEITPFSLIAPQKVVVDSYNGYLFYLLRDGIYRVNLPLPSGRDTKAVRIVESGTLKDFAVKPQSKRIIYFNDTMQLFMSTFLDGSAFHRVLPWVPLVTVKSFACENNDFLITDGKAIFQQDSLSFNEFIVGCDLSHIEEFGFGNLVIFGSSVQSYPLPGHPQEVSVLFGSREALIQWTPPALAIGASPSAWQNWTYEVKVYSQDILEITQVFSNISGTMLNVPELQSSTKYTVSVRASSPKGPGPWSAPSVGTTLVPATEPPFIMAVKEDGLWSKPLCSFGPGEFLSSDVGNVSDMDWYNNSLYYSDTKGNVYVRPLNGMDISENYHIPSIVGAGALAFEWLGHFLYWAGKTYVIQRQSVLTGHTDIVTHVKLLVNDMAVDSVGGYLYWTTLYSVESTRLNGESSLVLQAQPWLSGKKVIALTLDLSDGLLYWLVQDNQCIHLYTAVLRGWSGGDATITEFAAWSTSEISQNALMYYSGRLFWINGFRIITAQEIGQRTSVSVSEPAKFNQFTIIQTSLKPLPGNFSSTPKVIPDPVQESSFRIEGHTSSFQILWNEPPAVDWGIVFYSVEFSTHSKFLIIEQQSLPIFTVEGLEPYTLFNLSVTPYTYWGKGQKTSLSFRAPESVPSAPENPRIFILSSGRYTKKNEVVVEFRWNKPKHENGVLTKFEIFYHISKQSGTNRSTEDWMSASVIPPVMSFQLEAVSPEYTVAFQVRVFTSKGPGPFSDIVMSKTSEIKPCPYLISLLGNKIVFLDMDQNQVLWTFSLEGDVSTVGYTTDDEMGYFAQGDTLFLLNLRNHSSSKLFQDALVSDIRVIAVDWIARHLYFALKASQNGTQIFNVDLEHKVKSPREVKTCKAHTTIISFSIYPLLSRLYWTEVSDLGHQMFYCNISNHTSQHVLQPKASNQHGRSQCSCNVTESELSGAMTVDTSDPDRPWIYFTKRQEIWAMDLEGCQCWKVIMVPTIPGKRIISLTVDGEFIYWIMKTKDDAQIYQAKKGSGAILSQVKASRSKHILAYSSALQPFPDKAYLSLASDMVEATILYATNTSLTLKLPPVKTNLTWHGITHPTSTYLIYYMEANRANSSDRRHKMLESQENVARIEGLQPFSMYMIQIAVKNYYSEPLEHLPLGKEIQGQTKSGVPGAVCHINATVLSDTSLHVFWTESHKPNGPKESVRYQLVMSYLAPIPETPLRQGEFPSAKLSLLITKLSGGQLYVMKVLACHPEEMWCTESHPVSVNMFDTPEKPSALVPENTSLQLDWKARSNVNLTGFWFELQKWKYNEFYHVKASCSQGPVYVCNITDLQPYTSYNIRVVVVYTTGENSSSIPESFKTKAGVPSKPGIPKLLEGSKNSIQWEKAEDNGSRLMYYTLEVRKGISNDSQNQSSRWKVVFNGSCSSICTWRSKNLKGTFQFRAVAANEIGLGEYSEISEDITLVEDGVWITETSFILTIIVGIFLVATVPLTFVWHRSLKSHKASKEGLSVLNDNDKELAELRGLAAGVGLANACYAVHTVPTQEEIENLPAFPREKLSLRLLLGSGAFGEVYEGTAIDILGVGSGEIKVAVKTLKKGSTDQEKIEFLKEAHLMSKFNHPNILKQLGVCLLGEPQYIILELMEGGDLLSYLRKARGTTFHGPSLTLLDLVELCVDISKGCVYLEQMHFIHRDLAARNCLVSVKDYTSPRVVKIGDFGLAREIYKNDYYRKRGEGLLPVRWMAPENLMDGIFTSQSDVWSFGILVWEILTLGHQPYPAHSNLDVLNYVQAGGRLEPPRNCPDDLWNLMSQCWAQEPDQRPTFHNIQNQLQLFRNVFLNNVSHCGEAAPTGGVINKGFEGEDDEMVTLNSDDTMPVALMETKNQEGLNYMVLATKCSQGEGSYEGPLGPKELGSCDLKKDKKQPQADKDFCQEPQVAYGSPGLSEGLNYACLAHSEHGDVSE
T1 sequence (P04441 whole entry, further chain): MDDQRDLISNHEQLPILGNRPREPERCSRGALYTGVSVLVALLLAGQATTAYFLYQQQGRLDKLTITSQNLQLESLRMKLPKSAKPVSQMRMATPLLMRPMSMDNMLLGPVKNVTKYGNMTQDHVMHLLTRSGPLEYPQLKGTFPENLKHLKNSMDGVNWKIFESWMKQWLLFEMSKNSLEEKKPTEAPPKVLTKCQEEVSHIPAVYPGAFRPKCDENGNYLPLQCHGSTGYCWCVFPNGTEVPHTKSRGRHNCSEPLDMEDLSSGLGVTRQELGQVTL

| IC50 [nM] | SMILES |
| --- | --- |
| 1.5 | COc1cc2nccc(Oc3ccc(NC(=O)C4(C(=O)Nc5ccc(F)cc5)CC4)cc3)c2cc1OC [CABOZANTINIB] |
| 71 | Cc1cc(Nc2ncc(Cl)c(Nc3ccccc3S(=O)(=O)C(C)C)n2)c(OC(C)C)cc1C1CCNCC1 [CERITINIB] |
| 3.9 | C[C@@H](Oc1cc(-c2cnn(C3CCNCC3)c2)cnc1N)c1c(Cl)ccc(F)c1Cl [CRIZOTINIB] |

Tested on: not listed separately
Assay: Inhibition of CD74-ROS1 G2032R mutant expressed in mouse BaF3 cells assessed as inhibition of phosphorylated ROS1 incubated for 1 hr by ELISA analysis
Format: cell-based
Conditions: BaF3, 1 h
Summary of the method: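 BaF3 cells retrovirally engineered to express CD74-ROS1 G2032R, seeded in growth medium with 0.5% serum overnight. Compounds diluted in serum-free medium, added for 1 h, then aspirated. Lysates assayed for phospho-ROS1 (Tyr2274) by sandwich ELISA; IC50 from four-parameter concentration-response curve fit.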

| IC50 [nM] | SMILES |
| --- | --- |
| 6.4 | COc1cc2nccc(Oc3ccc(NC(=O)C4(C(=O)Nc5ccc(F)cc5)CC4)cc3)c2cc1OC [CABOZANTINIB] |
| > 2000 | Cc1cc(Nc2ncc(Cl)c(Nc3ccccc3S(=O)(=O)C(C)C)n2)c(OC(C)C)cc1C1CCNCC1 [CERITINIB] |
| > 5000 | C[C@@H](Oc1cc(-c2cnn(C3CCNCC3)c2)cnc1N)c1c(Cl)ccc(F)c1Cl [CRIZOTINIB] |

Tested on: not listed separately
Assay: Inhibition of CD74-ROS1 L2026M mutant expressed in mouse BaF3 cells assessed as inhibition of phosphorylated ROS1 incubated for 1 hr by ELISA analysis
Format: cell-based
Conditions: BaF3, 1 h

| IC50 [nM] | SMILES |
| --- | --- |
| 1.4 | COc1cc2nccc(Oc3ccc(NC(=O)C4(C(=O)Nc5ccc(F)cc5)CC4)cc3)c2cc1OC [CABOZANTINIB] |
| 70 | Cc1cc(Nc2ncc(Cl)c(Nc3ccccc3S(=O)(=O)C(C)C)n2)c(OC(C)C)cc1C1CCNCC1 [CERITINIB] |

Biological target: T1, H-2 class II histocompatibility antigen gamma chain/Proto-oncogene tyrosine-protein kinase ROS
Assay: Inhibition of CD74-ROS1 expressed in mouse NIH3T3 cells assessed as inhibition of phosphorylated ROS1 incubated for 1 hr by ELISA analysis
Format: cell-based
Conditions: not given
Summary of the method: as §1

| IC50 [nM] | SMILES |
| --- | --- |
| 341 | Cc1cc(Nc2ncc(Cl)c(Nc3ccccc3S(=O)(=O)C(C)C)n2)c(OC(C)C)cc1C1CCNCC1 [CERITINIB] |
| 11 | C[C@@H](Oc1cc(-c2cnn(C3CCNCC3)c2)cnc1N)c1c(Cl)ccc(F)c1Cl [CRIZOTINIB] |

Biological target: T2, Golgi-associated PDZ and coiled-coil motif-containing protein/Proto-oncogene tyrosine-protein kinase ROS (Mus musculus, UniProt Q78DX7)
Assay: Inhibition of FIG-ROS1 short isoform fusion protein expressed in mouse NIH3T3 cells assessed as inhibition of phosphorylated ROS1 incubated for 1 hr by ELISA analysis
Format: cell-based
Conditions: not given
Summary of the method: as §1

T2 sequence (Q78DX7 whole entry, other chains not shown, the tested form may be a part, canonical isoform): as the sequence (Q78DX7 whole entry) above

| IC50 [nM] | SMILES |
| --- | --- |
| 488 | Cc1cc(Nc2ncc(Cl)c(Nc3ccccc3S(=O)(=O)C(C)C)n2)c(OC(C)C)cc1C1CCNCC1 [CERITINIB] |
| 60 | C[C@@H](Oc1cc(-c2cnn(C3CCNCC3)c2)cnc1N)c1c(Cl)ccc(F)c1Cl [CRIZOTINIB] |

Biological target: T2, Golgi-associated PDZ and coiled-coil motif-containing protein/Proto-oncogene tyrosine-protein kinase ROS
Assay: Inhibition of FIG-ROS1 long isoform fusion protein expressed in mouse NIH3T3 cells assessed as inhibition of phosphorylated ROS1 incubated for 1 hr by ELISA analysis
Format: cell-based
Conditions: not given
Summary of the method: as §1

| IC50 [nM] | SMILES |
| --- | --- |
| 304 | Cc1cc(Nc2ncc(Cl)c(Nc3ccccc3S(=O)(=O)C(C)C)n2)c(OC(C)C)cc1C1CCNCC1 [CERITINIB] |
| 41 | C[C@@H](Oc1cc(-c2cnn(C3CCNCC3)c2)cnc1N)c1c(Cl)ccc(F)c1Cl [CRIZOTINIB] |

Tested on: HCC78
Assay: Antiproliferative activity against human HCC78 cells harboring SLC34A2-ROS1 fusion protein assessed as reduction in cell viability incubated for 72 hrs by CellTiter-Glo assay
Format: functional, cell-based
Conditions: HCC78, 72 h
Summary of the method: (§2)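 HCC78 NSCLC cells seeded in growth medium with 10% FBS, cultured overnight at 37 °C, then exposed to serial compound dilutions for 72 h at 37 °C. Relative cell number read by CellTiter-Glo luminescence; IC50 from four-parameter concentration-response curve fit.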

| IC50 [nM] | SMILES |
| --- | --- |
| 506 | Cc1cc(Nc2ncc(Cl)c(Nc3ccccc3S(=O)(=O)C(C)C)n2)c(OC(C)C)cc1C1CCNCC1 [CERITINIB] |
| 21 | C[C@@H](Oc1cc(-c2cnn(C3CCNCC3)c2)cnc1N)c1c(Cl)ccc(F)c1Cl [CRIZOTINIB] |

Tested on: BaF3
Assay: Antiproliferative activity against mouse BaF3 cells harboring CD74-ROS1 G2032R mutant assessed as reduction in cell viability incubated for 72 hrs by CellTiter-Glo assay
Format: functional, cell-based
Conditions: BaF3, 72 h
Summary of the method: (§3)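 BaF3 cells engineered by pMSCV retroviral transduction (puromycin or hygromycin selection, 5 d, pooled populations) with CD74-ROS1 fusion variants. Seeded in growth medium with 10% FBS overnight at 37 °C, then serial compound dilutions for 72 h at 37 °C. CellTiter-Glo for relative cell number; IC50 by four-parameter curve fit.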

| IC50 [nM] | SMILES |
| --- | --- |
| 1.3 | COc1cc2nccc(Oc3ccc(NC(=O)C4(C(=O)Nc5ccc(F)cc5)CC4)cc3)c2cc1OC [CABOZANTINIB] |
| > 2000 | Cc1cc(Nc2ncc(Cl)c(Nc3ccccc3S(=O)(=O)C(C)C)n2)c(OC(C)C)cc1C1CCNCC1 [CERITINIB] |
| > 2000 | C[C@@H](Oc1cc(-c2cnn(C3CCNCC3)c2)cnc1N)c1c(Cl)ccc(F)c1Cl [CRIZOTINIB] |

Tested on: BaF3
Assay: Antiproliferative activity against mouse BaF3 cells harboring CD74-ROS1 L2026M mutant assessed as reduction in cell viability incubated for 72 hrs by CellTiter-Glo assay
Format: functional, cell-based
Conditions: BaF3, 72 h
Summary of the method: as §3

| IC50 [nM] | SMILES |
| --- | --- |
| 1.1 | COc1cc2nccc(Oc3ccc(NC(=O)C4(C(=O)Nc5ccc(F)cc5)CC4)cc3)c2cc1OC [CABOZANTINIB] |
| 60 | Cc1cc(Nc2ncc(Cl)c(Nc3ccccc3S(=O)(=O)C(C)C)n2)c(OC(C)C)cc1C1CCNCC1 [CERITINIB] |
| 259 | C[C@@H](Oc1cc(-c2cnn(C3CCNCC3)c2)cnc1N)c1c(Cl)ccc(F)c1Cl [CRIZOTINIB] |

Tested on: HCC78
Assay: Antiproliferative activity against human HCC78 cells assessed as reduction in cell viability incubated for 72 hrs by CellTiter-Glo assay
Format: functional, cell-based
Conditions: HCC78, 72 h
Summary of the method: as §2

| IC50 [nM] | SMILES |
| --- | --- |
| 226 | Cc1cc(Nc2ncc(Cl)c(Nc3ccccc3S(=O)(=O)C(C)C)n2)c(OC(C)C)cc1C1CCNCC1 [CERITINIB] |
| 47 | C[C@@H](Oc1cc(-c2cnn(C3CCNCC3)c2)cnc1N)c1c(Cl)ccc(F)c1Cl [CRIZOTINIB] |

Tested on: BaF3
Assay: cells
Conditions: Mus musculus, BaF3, 72 h

| IC50 [nM] | SMILES |
| --- | --- |
| 2.3 | COc1cc2nccc(Oc3ccc(NC(=O)C4(C(=O)Nc5ccc(F)cc5)CC4)cc3)c2cc1OC [CABOZANTINIB] |
| 44 | Cc1cc(Nc2ncc(Cl)c(Nc3ccccc3S(=O)(=O)C(C)C)n2)c(OC(C)C)cc1C1CCNCC1 [CERITINIB] |
| 18 | C[C@@H](Oc1cc(-c2cnn(C3CCNCC3)c2)cnc1N)c1c(Cl)ccc(F)c1Cl [CRIZOTINIB] |
